Results from PubChem BioAssay AID623969 (Broad Institute, 2012).
Values joined by “and” are separate entries in the source; they are usually repeats but may differ in a detail not shown here. Equal entries are not always repeated.

Tested on: S. cerevisiae growth in glycerol medium, OD600, 48 h
Test: S. cerevisiae growth inhibition in glycerol medium, dose response, OD600, powder samples, set 3 (AID 623969)
Procedure, shortened: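 Assay system: S. cerevisiae yeast on glycerol. Buffer or medium: CSM medium supplemented with glycerol as carbon source. Detection: optical density at 600 nm. Times: 48 h exposure, 30 °C, no shaking. Benchmarks: amphotericin B 10 µM positive control. Doses: pinned compound dilution series. Read-out basis: Glycerol-dependent yeast growth.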

CCOC(=O)N1C(=O)C2(CCCCC2)N(c2cccc(C)c2)C1=S and CCOC(=O)N1C(=O)C2(CCCCC2)N(c2ccccc2)C1=S are within 1.5-fold of each other in AC50: 0.0276 µM for the first, 0.02 µM for the second.

CCOC(=O)N1C(=O)C2(CCCCC2)N(c2ccc(C#N)cc2)C1=S and CCOC(=O)N1C(=O)C2(CCCCC2)N(c2ccc(F)cc2)C1=S are within 1.5-fold of each other in AC50: 0.00481 µM for the first, 0.00561 µM for the second.

Going from CC1/C=C/C=C\C=C\C=C\C=C\C=C\C=C\C(O[C@H]2OC(C)C(O)C(N)C2O)CC2OC(O)(CC(O)CC(O)C(O)CCC(O)CC(O)CC(=O)OC(C)C(C)C1O)CC(O)C2C(=O)O (stereo partly drawn) to C/C=C/[C@@H]1[C@H]2C[C@@H](C)CC[C@@H]2C(C)=C[C@H]1C(=O)c1c(O)c(-c2ccc(O)cc2)c[nH]c1=O, the AC50 falls from 0.234 µM to 0.0335 µM (7-fold).

Compound CCOC(=O)N1C(=O)C2(CCCCC2)N(c2ccc(Cl)cc2)C1=S has an AC50 of 0.00826 µM.

With CCOC(=O)N1C(=O)C2(CCCCC2)N(c2ccc(C)cc2)C1=S the AC50 was 0.015 µM and 0.0136 µM.
